Data reported in PMC5952261 (ACS Infectious Diseases, 2018).
In brackets after ≈: the same amount, converted by molar mass. Positions of bridges follow the written chain, without caps; N, C: chain ends. Non-standard residues stand in square brackets, D forms with d. Residues, ends and D or L forms follow the SMILES beside them. *: point of attachment. X1 = CC[C@H](C)CCCCC(=O)*; Dab = NCC[C@H](N)C(=O)O

Legend:
[1] = test system: P. aeruginosa FADDI-PA066; test: Impact of sputum biomolecules on lipopeptide activity in CAMHB; type: cell-based, Pseudomonas aeruginosa; conditions: lipopeptide 2 mg/L, 3 h, colony counts; for impact of F-actin/DNA on antibacterial activity: F-actin/DNA 125 mg/L; for impact of mucin on antibacterial activity: mucin 125 mg/L (50% (w/v)); for impact of phospholipids on antibacterial activity: phospholipids 125 mg/L
Summary of the method: (§1)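 Mid-log cultures (OD500 0.4–0.6; 37 °C, 180 rpm) were diluted to OD ~0.05 in CAMHB. Test compound at 2 mg/L was coincubated for 3 h in 24-well plates with one biomolecule at 125 mg/L: F-actin/DNA, DNA, mucin, phospholipids, surfactant or LPS. Samples were spiral-plated and incubated overnight at 37 °C, and colonies were counted automatically. Detection limit 10 CFU/mL.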

[2] = test system: P. aeruginosa FADDI-PA001; test: MIC in CAMHB; type: cell-based, Pseudomonas aeruginosa; conditions: polymyxin susceptible, 10^6 CFU/mL, 18 h, 37 °C, visible growth
[3] = test system: P. aeruginosa ATCC 27853; test: MIC in CAMHB; type: cell-based, Pseudomonas aeruginosa; conditions: polymyxin susceptible, 10^6 CFU/mL, 18 h, 37 °C, visible growth
[4] = test system: P. aeruginosa FADDI-PA091; test: MIC in CAMHB; type: cell-based, Pseudomonas aeruginosa; conditions: polymyxin susceptible, 10^6 CFU/mL, 18 h, 37 °C, visible growth
[5] = test system: P. aeruginosa CF isolate FADDI-PA066; test: Cell viability, planktonic growth in artificial sputum media; type: cell-based, Pseudomonas aeruginosa; conditions: up to 128 mg/L
[6] = test system: P. aeruginosa FADDI-PA022; test: MIC in CAMHB; type: cell-based, Pseudomonas aeruginosa; conditions: polymyxin susceptible, 10^6 CFU/mL, 18 h, 37 °C, visible growth
[7] = test system: polymyxin-sensitive P. aeruginosa isolates; test: MIC in CAMHB, panel summary; type: cell-based, Pseudomonas aeruginosa; conditions: range over the panel of Table 1, CAMHB
[8] = test system: P. aeruginosa FADDI-PA038; test: MIC in CAMHB; type: cell-based, Pseudomonas aeruginosa; conditions: polymyxin susceptible, 10^6 CFU/mL, 18 h, 37 °C, visible growth
[9] = test system: P. aeruginosa FADDI-PA066; test: Transmission electron microscopy of cells growing in biofilm; type: cell-based, Pseudomonas aeruginosa; conditions: 1× MIC (colistin 128 mg/L; octapeptin A3 16 mg/L), 1 h, 37 °C
[10] = test system: mucin; conditions: dialysis; ref Huang et al., 32; cited from earlier work
[11] = test system: P. aeruginosa FADDI-PA025; test: MIC in CAMHB; type: cell-based, Pseudomonas aeruginosa; conditions: polymyxin susceptible, 10^6 CFU/mL, 18 h, 37 °C, visible growth
[12] = test system: P. aeruginosa FADDI-PA002; test: MIC in CAMHB; type: cell-based, Pseudomonas aeruginosa; conditions: polymyxin susceptible, 10^6 CFU/mL, 18 h, 37 °C, visible growth
[13] = test system: P. aeruginosa FADDI-PA066; test: MIC in CAMHB; type: cell-based, Pseudomonas aeruginosa; conditions: polymyxin resistant CF isolate, 10^6 CFU/mL, 18 h, 37 °C, visible growth
[14] = test system: P. aeruginosa FADDI-PA020; test: Impact of sputum biomolecules on lipopeptide activity in CAMHB; type: cell-based, Pseudomonas aeruginosa; conditions: lipopeptide 2 mg/L, 3 h, colony counts; for impact of DNA on antibacterial activity: DNA 125 mg/L; for impact of F-actin/DNA on antibacterial activity: F-actin/DNA 125 mg/L
Summary of the method: as §1

[15] = test system: P. aeruginosa FADDI-PA092; test: MIC in CAMHB; type: cell-based, Pseudomonas aeruginosa; conditions: polymyxin resistant, 10^6 CFU/mL, 18 h, 37 °C, visible growth
[16] = test system: P. aeruginosa FADDI-PA021; test: Impact of sputum biomolecules on lipopeptide activity in CAMHB; type: cell-based, Pseudomonas aeruginosa; conditions: lipopeptide 2 mg/L, 3 h, colony counts; for impact of DNA on antibacterial activity: DNA 125 mg/L; for impact of F-actin/DNA on antibacterial activity: F-actin/DNA 125 mg/L
Summary of the method: as §1

[17] = test system: P. aeruginosa FADDI-PA070; test: MIC in CAMHB; type: cell-based, Pseudomonas aeruginosa; conditions: polymyxin resistant, 10^6 CFU/mL, 18 h, 37 °C, visible growth
[18] = test system: P. aeruginosa FADDI-PA065; test: MIC in CAMHB; type: cell-based, Pseudomonas aeruginosa; conditions: polymyxin resistant, 10^6 CFU/mL, 18 h, 37 °C, visible growth
[19] = test system: P. aeruginosa FADDI-PA093; test: MIC in CAMHB; type: cell-based, Pseudomonas aeruginosa; conditions: polymyxin resistant, 10^6 CFU/mL, 18 h, 37 °C, visible growth
[20] = test system: P. aeruginosa FADDI-PA069; test: MIC in CAMHB; type: cell-based, Pseudomonas aeruginosa; conditions: polymyxin resistant, 10^6 CFU/mL, 18 h, 37 °C, visible growth
[21] = test system: P. aeruginosa FADDI-PA068; test: MIC in CAMHB; type: cell-based, Pseudomonas aeruginosa; conditions: polymyxin resistant, 10^6 CFU/mL, 18 h, 37 °C, visible growth
[22] = test system: P. aeruginosa FADDI-PA060; test: MIC in CAMHB; type: cell-based, Pseudomonas aeruginosa; conditions: polymyxin resistant, 10^6 CFU/mL, 18 h, 37 °C, visible growth
[23] = test system: P. aeruginosa FADDI-PA062; test: MIC in CAMHB; type: cell-based, Pseudomonas aeruginosa; conditions: polymyxin resistant, 10^6 CFU/mL, 18 h, 37 °C, visible growth

| SMILES | impact of F-actin/DNA on antibacterial activity [1] | impact of mucin on antibacterial activity [1] | impact of phospholipids on antibacterial activity [1] | minimum inhibitory concentration [2] [µg/mL] | minimum inhibitory concentration [3] [µg/mL] | minimum inhibitory concentration [4] [µg/mL] | activity (reduction of cell viability), in words [5] | minimum inhibitory concentration [6] [µg/mL] | MICs against the polymyxin-sensitive isolates [7] [mg/L] | minimum inhibitory concentration [8] [µg/mL] | binding to mucin [10] | minimum inhibitory concentration [11] [µg/mL] | minimum inhibitory concentration [12] [µg/mL] | minimum inhibitory concentration [13] [µg/mL] | impact of DNA on antibacterial activity [14] | impact of F-actin/DNA on antibacterial activity [14] | impact of DNA on antibacterial activity [16] | impact of F-actin/DNA on antibacterial activity [16] | further results |
| --- | --- | --- | --- | --- | --- | --- | --- | --- | --- | --- | --- | --- | --- | --- | --- | --- | --- | --- | --- |
| CC[C@H](C)CCCCC(=O)N[C@@H](CCN)C(=O)N[C@H](C(=O)N[C@@H](CCN)C(=O)N[C@H]1CCNC(=O)[C@H]([C@@H](C)O)NC(=O)[C@H](CCN)NC(=O)[C@H](CCN)NC(=O)[C@H](CC(C)C)NC(=O)[C@@H](CC(C)C)NC(=O)[C@H](CCN)NC1=O)[C@@H](C)O [colistin] (X1-[Dab]T[Dab][Dab][Dab][dL]L[Dab][Dab]T; lactam 4-C (inferred); N-terminus assumed) | no impact | not noticeable | not discernible | 0.5 (≈ 0.428 µM) | 1 (≈ 0.855 µM) | 0.5 (≈ 0.428 µM) | inactive even at 128 mg/L | 1 (≈ 0.855 µM) | 0.25 to 4 | 1 (≈ 0.855 µM) | avidly bind | 2 (≈ 1.71 µM) | 0.25 (≈ 0.214 µM) | >128 | marginally impacted | only marginally affected | marginally impacted | inhibited | effect on bacterial outer membrane (TEM) [9]: blebbing effect with vesicular protrusions from the outer membrane; minimum inhibitory concentration [15]: 16 µg/mL (≈ 13.7 µM) |
| CC[C@H](C)CCCCC(=O)N[C@@H](CCN)C(=O)N[C@H](C(=O)N[C@@H](CCN)C(=O)N[C@H]1CCNC(=O)[C@H]([C@@H](C)O)NC(=O)[C@H](CCN)NC(=O)[C@H](CCN)NC(=O)[C@H](CC(C)C)NC(=O)[C@@H](Cc2ccccc2)NC(=O)[C@H](CCN)NC1=O)[C@@H](C)O [polymyxin B] (X1-[Dab]T[Dab][Dab][Dab][dF]L[Dab][Dab]T; lactam 4-C (inferred); N-terminus assumed) | marginally inhibited | not noticeable | not discernible | 0.5 (≈ 0.415 µM) | 0.5 (≈ 0.415 µM) | 1 (≈ 0.831 µM) | inactive even at 128 mg/L | 1 (≈ 0.831 µM) | 0.25 to 4 | 1 (≈ 0.831 µM) | avidly bind | 2 (≈ 1.66 µM) | 0.5 (≈ 0.415 µM) | 32 (≈ 26.6 µM) | marginally impacted | only marginally affected | marginally impacted | inhibited | minimum inhibitory concentration [17]: >32 µg/mL; minimum inhibitory concentration [18]: >32 µg/mL; minimum inhibitory concentration [19]: 32 µg/mL (≈ 26.6 µM); minimum inhibitory concentration [20]: >32 µg/mL; minimum inhibitory concentration [21]: >32 µg/mL; minimum inhibitory concentration [22]: >128 µg/mL; minimum inhibitory concentration [23]: >32 µg/mL |
